Data: ChEMBL document CHEMBL1165965, “Synthesis and structure-activity relationships of 1,2,3,4-tetrahydropyrido[2,3-b]pyrazines as potent and selective inhibitors of the anaplastic lymphoma kinase” (Bioorg Med Chem, 2010)

Key:
[1] = molecular target: T1, TGF-beta receptor type-1 (Homo sapiens) (UniProt P36897); test: Inhibition of TGFBR1 at 1 uM
T1 sequence (whole entry): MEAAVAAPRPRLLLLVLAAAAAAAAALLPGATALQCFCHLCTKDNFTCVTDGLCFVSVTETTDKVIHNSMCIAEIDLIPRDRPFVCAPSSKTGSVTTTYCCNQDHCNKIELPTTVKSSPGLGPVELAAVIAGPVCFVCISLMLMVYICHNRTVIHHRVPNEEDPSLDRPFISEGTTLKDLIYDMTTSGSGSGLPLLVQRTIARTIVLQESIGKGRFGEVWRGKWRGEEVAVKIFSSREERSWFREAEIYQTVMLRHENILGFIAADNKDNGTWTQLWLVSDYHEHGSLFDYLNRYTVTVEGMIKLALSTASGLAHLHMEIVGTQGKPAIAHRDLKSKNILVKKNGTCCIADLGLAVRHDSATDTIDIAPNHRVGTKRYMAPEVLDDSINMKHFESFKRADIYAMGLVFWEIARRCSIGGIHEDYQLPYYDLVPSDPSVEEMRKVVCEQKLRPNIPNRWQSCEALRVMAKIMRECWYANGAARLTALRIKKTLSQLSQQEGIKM

[2] = molecular target: Phosphatidylinositol 4,5-bisphosphate 3-kinase catalytic subunit alpha isoform (Homo sapiens) (UniProt P42336); test: Inhibition of PIK3CA at 1 uM
[3] = molecular target: T2, MAP/microtubule affinity-regulating kinase 4 (Homo sapiens) (UniProt Q96L34); test: Inhibition of MARK4 at 1 uM
T2 sequence (whole entry): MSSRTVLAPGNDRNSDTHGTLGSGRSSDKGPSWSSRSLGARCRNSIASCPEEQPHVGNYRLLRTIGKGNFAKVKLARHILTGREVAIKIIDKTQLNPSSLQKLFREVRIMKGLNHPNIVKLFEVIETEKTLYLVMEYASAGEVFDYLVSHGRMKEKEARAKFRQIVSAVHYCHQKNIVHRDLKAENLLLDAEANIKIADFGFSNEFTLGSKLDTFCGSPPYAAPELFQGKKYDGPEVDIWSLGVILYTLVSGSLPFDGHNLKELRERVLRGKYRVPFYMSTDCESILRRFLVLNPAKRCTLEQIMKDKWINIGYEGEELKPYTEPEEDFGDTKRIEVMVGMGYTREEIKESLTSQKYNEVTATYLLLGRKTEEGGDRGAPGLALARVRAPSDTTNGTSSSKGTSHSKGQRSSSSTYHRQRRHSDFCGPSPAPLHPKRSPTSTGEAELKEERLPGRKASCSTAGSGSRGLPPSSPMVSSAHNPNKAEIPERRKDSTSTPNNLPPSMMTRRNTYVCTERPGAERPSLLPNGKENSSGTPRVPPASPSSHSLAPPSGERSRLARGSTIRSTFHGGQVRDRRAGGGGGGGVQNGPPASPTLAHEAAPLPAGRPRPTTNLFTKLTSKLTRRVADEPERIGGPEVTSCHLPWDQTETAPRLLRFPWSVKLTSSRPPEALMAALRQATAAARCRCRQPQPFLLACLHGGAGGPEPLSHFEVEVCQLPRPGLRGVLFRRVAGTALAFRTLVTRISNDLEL
Outline: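 Kinase-panel screen using KINOMEscan technology, with 250–400 kinases per panel. Each compound was tested at a single concentration, and inhibition of each kinase was recorded. Selectivity was summarised as S(90), the fraction of kinases inhibited by more than 90%.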

[4] = molecular target: T3, Serine/threonine-protein kinase 17B (Homo sapiens) (UniProt O94768); test: Inhibition of DRAK2 at 1 uM
T3 sequence (whole entry): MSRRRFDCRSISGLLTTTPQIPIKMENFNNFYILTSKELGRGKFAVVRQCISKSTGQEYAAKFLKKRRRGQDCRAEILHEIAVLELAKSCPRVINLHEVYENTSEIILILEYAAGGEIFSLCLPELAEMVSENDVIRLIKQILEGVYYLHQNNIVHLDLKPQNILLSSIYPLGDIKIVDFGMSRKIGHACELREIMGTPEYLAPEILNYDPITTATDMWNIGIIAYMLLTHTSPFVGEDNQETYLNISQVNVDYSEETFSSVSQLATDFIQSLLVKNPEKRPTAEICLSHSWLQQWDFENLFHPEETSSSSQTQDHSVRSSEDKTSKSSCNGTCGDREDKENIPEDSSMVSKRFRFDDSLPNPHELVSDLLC

[5] = molecular target: Serine/threonine-protein kinase OSR1 (Homo sapiens) (UniProt O95747); test: Inhibition of OSR1 at 1 uM
Sequence of Serine/threonine-protein kinase OSR1 (Homo sapiens) (O95747 2-527 limits assumed): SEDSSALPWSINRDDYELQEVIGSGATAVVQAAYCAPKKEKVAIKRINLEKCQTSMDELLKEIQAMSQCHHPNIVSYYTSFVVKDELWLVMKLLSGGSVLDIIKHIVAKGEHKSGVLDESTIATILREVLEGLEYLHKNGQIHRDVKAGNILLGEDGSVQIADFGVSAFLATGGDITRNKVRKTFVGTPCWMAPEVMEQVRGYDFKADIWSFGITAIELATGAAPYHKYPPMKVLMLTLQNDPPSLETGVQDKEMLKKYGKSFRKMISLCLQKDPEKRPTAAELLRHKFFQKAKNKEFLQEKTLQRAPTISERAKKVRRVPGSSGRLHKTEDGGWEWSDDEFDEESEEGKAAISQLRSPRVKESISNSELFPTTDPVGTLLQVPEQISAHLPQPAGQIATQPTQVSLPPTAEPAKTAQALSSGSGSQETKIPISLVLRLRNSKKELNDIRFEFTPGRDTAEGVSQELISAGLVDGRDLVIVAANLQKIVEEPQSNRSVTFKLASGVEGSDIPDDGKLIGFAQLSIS

Sequence of Phosphatidylinositol 4,5-bisphosphate 3-kinase catalytic subunit alpha isoform (Homo sapiens) (P42336 whole entry, canonical isoform): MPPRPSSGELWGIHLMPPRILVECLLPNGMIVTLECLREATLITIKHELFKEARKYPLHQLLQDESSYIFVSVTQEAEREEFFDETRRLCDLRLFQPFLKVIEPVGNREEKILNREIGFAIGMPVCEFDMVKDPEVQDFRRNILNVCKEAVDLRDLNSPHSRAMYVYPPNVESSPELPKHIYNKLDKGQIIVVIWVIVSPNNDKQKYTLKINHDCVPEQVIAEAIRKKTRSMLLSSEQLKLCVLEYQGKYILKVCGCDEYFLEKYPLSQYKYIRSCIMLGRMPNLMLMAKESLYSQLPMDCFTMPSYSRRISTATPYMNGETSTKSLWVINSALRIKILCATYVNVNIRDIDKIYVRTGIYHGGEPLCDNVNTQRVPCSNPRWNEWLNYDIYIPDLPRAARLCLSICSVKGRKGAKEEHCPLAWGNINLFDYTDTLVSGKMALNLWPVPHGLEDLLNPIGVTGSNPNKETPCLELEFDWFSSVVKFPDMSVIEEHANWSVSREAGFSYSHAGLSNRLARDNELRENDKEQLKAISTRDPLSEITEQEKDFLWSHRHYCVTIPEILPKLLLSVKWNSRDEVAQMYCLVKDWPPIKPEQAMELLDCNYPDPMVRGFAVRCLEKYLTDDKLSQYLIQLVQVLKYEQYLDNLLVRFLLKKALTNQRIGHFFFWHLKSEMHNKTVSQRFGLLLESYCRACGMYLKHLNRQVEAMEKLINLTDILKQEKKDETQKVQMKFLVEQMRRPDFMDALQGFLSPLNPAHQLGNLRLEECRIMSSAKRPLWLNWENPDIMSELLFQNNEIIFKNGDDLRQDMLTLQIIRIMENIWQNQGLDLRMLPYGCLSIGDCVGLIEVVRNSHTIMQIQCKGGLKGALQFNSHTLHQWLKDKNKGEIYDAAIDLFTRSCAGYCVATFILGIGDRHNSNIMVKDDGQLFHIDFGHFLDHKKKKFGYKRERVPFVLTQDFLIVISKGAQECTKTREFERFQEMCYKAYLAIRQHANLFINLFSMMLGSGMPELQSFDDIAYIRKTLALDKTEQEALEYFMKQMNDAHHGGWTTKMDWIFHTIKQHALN

| inhibition [1] | inhibition [2] | inhibition [3] | inhibition [4] | inhibition [5] | SMILES |
| --- | --- | --- | --- | --- | --- |
| < 50% | < 50% | < 50% | < 50% | < 50% | CN1CCN(c2ccc(-c3cnc4c(c3)N(Cc3cc(Cl)ccc3Cl)CCN4)cn2)CC1 |
| < 50% | < 50% | < 50% | < 50% | < 50% | CN1CCN(c2ccc(-c3cnc4c(c3)N(Cc3cc(Cl)ccc3C(F)(F)F)CCN4)cn2)CC1 |
| < 50% | < 50% | < 50% | – | – | COC1CCN(C(=O)c2ccc(-c3cnc4c(c3)N(Cc3cc(Cl)ccc3C(F)(F)F)CCN4)cc2)CC1 |
| < 50% | < 50% | < 50% | – | – | O=C(c1ccc(-c2cnc3c(c2)N(Cc2cc(Cl)ccc2C(F)(F)F)CCN3)cc1)N1CCCCC1 |
| < 50% | < 50% | < 50% | < 50% | < 50% | FC(F)(F)c1ccc(Cl)cc1CN1CCNc2ncc(-c3ccnc(N4CCNCC4)c3)cc21 |
| < 50% | < 50% | < 50% | < 50% | < 50% | CC(=O)N1CCN(c2cc(-c3cnc4c(c3)N(Cc3cc(Cl)ccc3C(F)(F)F)CCN4)ccn2)CC1 |
| < 50% | < 50% | < 50% | – | – | O=C(O)c1ccc(-c2cnc3c(c2)N(Cc2cc(Cl)ccc2C(F)(F)F)CCN3)cc1 |
| < 50% | < 50% | < 50% | – | – | O=C(c1ccc(-c2cnc3c(c2)N(Cc2cc(Cl)ccc2C(F)(F)F)CCN3)cc1)N1CCC(N2CCCC2)CC1 |
| < 50% | < 50% | < 50% | < 50% | < 50% | CN1CCN(c2ccc(-c3cnc4c(c3)N(Cc3c(F)ccc(F)c3Cl)CCN4)cn2)CC1 |
| < 50% | < 50% | < 50% | < 50% | < 50% | CN1CCN(c2ccc(-c3cnc4c(c3)N(Cc3cc(F)ccc3F)CCN4)cn2)CC1 |
